Measurements from ChEMBL document CHEMBL4196063, “A novel synthetic peptide inspired on Lys49 phospholipase A2 from Crotalus oreganus abyssus snake venom active against multidrug-resistant clinical isolates” (2018).
Activity calls are given as the source filed them. The calls are words filed in the database; no cut-off is given here. Where a SMILES comes first, the peptide text is derived from it.

Legend:
Staphylococcus aureus [1] = test: Antibacterial activity against Staphylococcus aureus rib1 at 575 uM after 24 hrs by agar well diffusion assay; assay type: functional, organism-based
Procedure, shortened: (§1)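 Agar well diffusion followed Bauer/CLSI with minor changes. Strains were subcultured in MHB and grown on Mueller Hinton agar at 37 °C for a day. Wells were punched aseptically, and 100 μl of peptide in PBS (575 μM) was placed in each well. Plates were incubated at 37 °C for 24 h and inhibition halo diameters measured by caliper. Commercial antibiotics served as positive control, with at least three runs.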

Pseudomonas aeruginosa [2] = test: Growth inhibition of Pseudomonas aeruginosa 31NM at 5.95 uM after 24 hrs by CLSI broth microdilution method; assay type: functional; conditions: read-out: GI
Procedure, shortened: (§2)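 Broth microdilution per CLSI. Peptide dissolved in Mueller Hinton broth and serially diluted (5.95–190 μM tested) in MHB. Bacteria were subcultured in MHB and grown on Mueller Hinton agar at 37 °C for a day, then added at 1 × 10⁸ CFU/ml. Incubation 37 °C for 24 h, with growth read at 595 nm. Antibiotic positive and medium negative controls. At least three runs, mean ± SD.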

Staphylococcus aureus [3] = test: Antibacterial activity against Staphylococcus aureus BEC9393 at 575 uM after 24 hrs by agar well diffusion assay; assay type: functional, organism-based; procedure, shortened: as §1
Escherichia coli [4] = test: Antibacterial activity against Escherichia coli ATCC 25922 at 5.95 to 190 uM after 24 hrs by CLSI broth microdilution method; assay type: functional, organism-based
Procedure, shortened: (§3)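 Strains were kept frozen in MHB with 20% glycerol, subcultured in MHB, and grown on Mueller Hinton agar at 37 °C for a day. Peptide was dissolved in medium and serially diluted into MHB in 96-well plates, then bacterial suspension was added (1 × 10⁸ CFU/ml). Plates were held at 37 °C for 24 h and growth inhibition read at 595 nm. Runs were done at least three times, mean ± SD.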

Staphylococcus aureus [5] = test: Antibacterial activity against Staphylococcus aureus BEC9393 at 5.95 to 190 uM after 24 hrs by CLSI broth microdilution method; assay type: functional, organism-based; procedure, shortened: as §3
Pseudomonas aeruginosa [6] = test: Antibacterial activity against Pseudomonas aeruginosa 31NM at 5.95 to 190 uM after 24 hrs by CLSI broth microdilution method; assay type: functional, organism-based; procedure, shortened: as §3
Pseudomonas aeruginosa [7] = test: Antibacterial activity against Pseudomonas aeruginosa 31NM at 575 uM after 24 hrs by agar well diffusion assay; assay type: functional, organism-based; procedure, shortened: as §1
Staphylococcus aureus [8] = test: Antibacterial activity against Staphylococcus aureus rib1 at 5.95 to 190 uM after 24 hrs by CLSI broth microdilution method; assay type: functional, organism-based; procedure, shortened: as §3
Pseudomonas aeruginosa [9] = test: Antibacterial activity against Pseudomonas aeruginosa ATCC 27853 at 5.95 to 190 uM after 24 hrs by CLSI broth microdilution method; assay type: functional, organism-based; procedure, shortened: as §3
Pseudomonas aeruginosa [10] = test: Antibacterial activity against Pseudomonas aeruginosa ATCC 27853 at 575 uM after 24 hrs by agar well diffusion assay; assay type: functional, organism-based; procedure, shortened: as §1
Escherichia coli [11] = test: Antibacterial activity against Escherichia coli ATCC 25922 at 575 uM after 24 hrs by agar well diffusion assay; assay type: functional, organism-based; procedure, shortened: as §1
Pseudomonas aeruginosa [12] = test: Growth inhibition of Pseudomonas aeruginosa ATCC 27853 at 5.95 uM after 24 hrs by CLSI broth microdilution method; assay type: functional; conditions: ATCC 27853, 24 h, read-out: GI; procedure, shortened: as §2

CC[C@H](C)[C@H](NC(=O)[C@H](CCCNC(=N)N)NC(=O)[C@H](Cc1ccc(O)cc1)NC(=O)[C@H](CCCCN)NC(=O)[C@@H](N)CCCCN)C(=O)N[C@@H](Cc1ccc(O)cc1)C(=O)N1CCC[C@H]1C(=O)N[C@@H](CCCCN)C(=O)N[C@@H](Cc1ccccc1)C(=O)N[C@@H](CC(C)C)C(=O)N[C@@H](CS)C(=O)N[C@@H](CCCCN)C(=O)N[C@@H](CCCCN)C(=O)O (H-KKYRIYPKFLCKK-OH)
Activity (Staphylococcus aureus [1]): Active
inhibition of growth at 5.95 µM (Pseudomonas aeruginosa [2]): 48%
Activity (Staphylococcus aureus [3]): Active
Activity (Escherichia coli [4]): Active
Activity (Staphylococcus aureus [5]): Active
Activity (Pseudomonas aeruginosa [6]): Active
Activity (Pseudomonas aeruginosa [7]): Active
Activity (Staphylococcus aureus [8]): Active
Activity (Pseudomonas aeruginosa [9]): Active
Activity (Pseudomonas aeruginosa [10]): Active
Activity (Escherichia coli [11]): Active
inhibition of growth at 5.95 µM (Pseudomonas aeruginosa [12]): 52%

CC(C)C[C@H](NC(=O)[C@H](Cc1ccccc1)NC(=O)[C@H](CCCCN)NC(=O)[C@@H]1CCCN1C(=O)[C@@H](N)Cc1ccc(O)cc1)C(=O)N[C@@H](CS)C(=O)N[C@@H](CCCCN)C(=O)N[C@@H](CCCCN)C(=O)N1CCC[C@H]1C(=O)O (H-YPKFLCKKP-OH)
Activity (Staphylococcus aureus [1]): inactive
Activity (Staphylococcus aureus [3]): inactive
Activity (Pseudomonas aeruginosa [7]): inactive
Activity (Pseudomonas aeruginosa [10]): inactive
Activity (Escherichia coli [11]): inactive
